Shown are actives, neighbours in structure and some others; about 0.84% of the full set was active somewhere.
DDE Tn7 FP inh = inhibitors of Tn7 peptide binding to fibrin DD(E), primary screen, biochemical, fluorescence polarization, human fibrin, Tn7 probe. inhibition, % at 8.3 µM. AID 720508, 2013. FP displacement of FITC-Tn7 peptide from fibrin DD(E); 0% = median of compound wells per plate. hit rate 0.13% among 370,000. Fibrinogen beta chain (Homo sapiens), P02675;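 active = inhibition above the mean of compounds falling within the control limits plus 3 SD of them, cut at about 14% in these data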;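 note: 0% = plate median of compound wells and 100% = 10 µM Aha-Tn7 peptide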
Target sequence (P02675 whole entry, looked up): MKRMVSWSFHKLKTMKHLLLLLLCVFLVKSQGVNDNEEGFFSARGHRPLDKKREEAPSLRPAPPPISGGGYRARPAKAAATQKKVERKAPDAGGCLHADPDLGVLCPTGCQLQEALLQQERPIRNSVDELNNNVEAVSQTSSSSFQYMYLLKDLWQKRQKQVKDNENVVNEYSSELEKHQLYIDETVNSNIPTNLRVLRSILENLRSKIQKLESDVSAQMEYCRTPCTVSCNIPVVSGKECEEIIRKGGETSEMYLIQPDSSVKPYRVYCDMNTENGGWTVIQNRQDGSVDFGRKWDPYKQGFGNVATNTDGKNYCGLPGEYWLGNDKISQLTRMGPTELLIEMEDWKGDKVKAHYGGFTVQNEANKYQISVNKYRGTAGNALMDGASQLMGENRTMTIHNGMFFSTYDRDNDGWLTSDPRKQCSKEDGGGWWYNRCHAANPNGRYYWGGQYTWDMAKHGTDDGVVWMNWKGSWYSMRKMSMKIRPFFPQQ
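System: human fibrin DD(E); quantity: Fibrin-DD(E) at 2 µM final; also added: fluorescent Tn7 probe at 0.1 µM; compound dosing: single nominal test concentration of 8.3 µM per compound; schedule: 10 min preincubation, 3 h with tracer, room temperature; detection: fluorescence polarization of the labelled Tn7 tracer; repeats: one replicate per compound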
SKN-1 inh = suppressors of acrylamide-induced Pgst-4::GFP reporter in worms, primary screen, SKN-1 inhibitor project, whole organism, uHTS, GFP/RFP fluorescence ratio, strain VP596. inhibition, % at 21.8 µM. hit rate 0.49% among 360,000. AID 624304, 2012. C. elegans VP596 Pgst-4::GFP/RFP ratio, 24 h;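 active = interference check ratio from 0.5 to 1.5 plus GFP to RFP signal ratio inhibition reaching or exceeding a fixed threshold, cut at about 30% in these data, passing the limit was not always enough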
MT1-MMP act inh = blockers of MT1-MMP proenzyme processing, primary screen, HT1080 RFP-PRO-GFP cells, GFP/RFP fluorescence | AID 651647, 2012 | GFP/RFP ratio fluorescence, overnight; percent of plate control window, DMSO zero | Matrix metalloproteinase-14 (Homo sapiens), P50281 | GFP/RFP ratio change, % at 20 µM | hit rate 0.061% among 360,000;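 active = GFP/RFP ratio change of at least 30% with cell ATP level not reduced by more than half and red fluorescence within 50% of control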
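Test system: HT1080 cells expressing an RFP-PRO-GFP fluorescent reporter construct / Compound dosing: single-point 20 µM compound, 1% DMSO / Schedule: cells overnight before dosing, compound overnight, 37 °C, 5% CO2 / Evaluation: GFP/RFP fluorescence ratio / Control set: DMSO and RFP-L50D-GFP cell wells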
Tn6 DDE FP = inhibitors of Tn6 peptide binding to fibrin DD(E), primary screen, biochemical, fluorescence polarization, human fibrin, Tn6 probe. inhibition, % at 8.3 µM. hit rate 0.21% among 370,000. Fibrinogen beta chain (Homo sapiens), P02675. Fibrin DD(E) TRITC-Tn6 fluorescence polarization displacement;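 active = inhibition above a per-campaign cutoff: mean of compounds within control limits plus 3 SD, cut at about 15% in these data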;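 note: 0% = median of all compound wells on the plate and 100% = blocking peptide control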
MT1-MMP conf = MT1-MMP activation inhibitors, hit retest, confirmation, single concentration, fluorescence, HT1080 RFP-PRO-GFP cells; shares compounds with MT1-MMP act inh; GFP and RFP fluorescence ratio, overnight; inhibition, % at 20 µM; hit rate 10% among 200;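 active = inhibition of at least 50% in the primary cell screen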
Numbers without * were called inactive.

What do the screens show for `CCCCCCN1C=CC=C/C1=C\C=C(C#N)C#N`?
DDE Tn7 FP inh: 2; SKN-1 inh: 24; MT1-MMP act inh: -136; Tn6 DDE FP: -3

What do the screens show for `O=C(CNc1nnnn1-c1ccccc1)N1CCCC1`?
DDE Tn7 FP inh: -4; Tn6 DDE FP: 0

What do the screens show for `Cc1ccc(C(=O)NNc2c3ccccc3nc3ccccc23)cc1`?
DDE Tn7 FP inh: 2; SKN-1 inh: -4; MT1-MMP act inh: 37*; Tn6 DDE FP: -5; MT1-MMP conf: 39

How did O=C1c2ccccc2C(=O)c2c(NCCCN(CCO)CCO)cccc21 do in these assays?
DDE Tn7 FP inh: 4; SKN-1 inh: 41*; MT1-MMP act inh: 30*; Tn6 DDE FP: 6; MT1-MMP conf: 28

How did COC(=O)[C@]12C[C@H](CC(=O)N3CCN(C(=O)C4CC4)CC3)C(=O)N(Cc3ccc4c(c3)OCO4)C1=C[C@H](C(C)C)O[C@@H]2C1CC1 do in these assays?
DDE Tn7 FP inh: 1; Tn6 DDE FP: 0

Results for CCCC(=O)Nc1nc(-c2ccc(Cl)s2)cs1 ?
DDE Tn7 FP inh: 4; SKN-1 inh: 22; MT1-MMP act inh: -4; Tn6 DDE FP: -3

Results for O=C(CC(c1ccccc1)c1ccccc1)NCCOCc1ccccc1 ?
DDE Tn7 FP inh: 7; SKN-1 inh: -1; MT1-MMP act inh: 0; Tn6 DDE FP: 4

How did O=C(O)c1ccccc1C(=O)Nc1ccc(Nc2ccccc2)cc1 do in these assays?
DDE Tn7 FP inh: -4; SKN-1 inh: 4; MT1-MMP act inh: 33*; Tn6 DDE FP: -9; MT1-MMP conf: 11

Results for COc1cccc2c1OC[C@@H](CO)[C@H]2N(C)C(=O)Nc1ccc(Cl)cc1Cl ?
DDE Tn7 FP inh: 7; SKN-1 inh: -6; MT1-MMP act inh: 32*; Tn6 DDE FP: 7; MT1-MMP conf: 13

How did COc1ccc2nc(-n3c(O)c(C4=c5ccccc5=NC4=O)[nH]c3=S)sc2c1 do in these assays?
DDE Tn7 FP inh: 5; SKN-1 inh: -3; MT1-MMP act inh: 35*; Tn6 DDE FP: -1; MT1-MMP conf: 34

What do the screens show for `CCOC(=O)CC[C@@]1(C(=O)OCC)C[C@@H](CC(=O)NCC23CC4CC(CC(C4)C2)C3)C(=O)N2CCCC=C21`?
DDE Tn7 FP inh: 2; Tn6 DDE FP: 3

Results for COc1ccc(-n2nnnc2C(CCc2ccccc2)N2CCN(C/C=C/c3ccccc3)CC2)cc1 (stereo not given) ?
DDE Tn7 FP inh: 0; SKN-1 inh: -8; MT1-MMP act inh: -2; Tn6 DDE FP: 11

How did O=C(CSc1nnc(-c2ccccn2)n1-c1ccc(Cl)cc1)Nc1ccc(S(=O)(=O)Nc2nccs2)cc1 do in these assays?
DDE Tn7 FP inh: -1; Tn6 DDE FP: -7

How did CC(C)(C)c1ccc(OCCNC(=O)c2ncn[nH]2)cc1 do in these assays?
DDE Tn7 FP inh: 2; SKN-1 inh: -14; MT1-MMP act inh: 36*; Tn6 DDE FP: -1; MT1-MMP conf: 5

What do the screens show for `CCCCOc1ccc(C(=O)NC2CCCCN(Cc3cccc(C(F)(F)F)c3)C2=O)cc1` (stereo not given)?
DDE Tn7 FP inh: 2; Tn6 DDE FP: -4

How did Oc1ccc(N=Nc2cccc(C(F)(F)F)c2)cc1C=Nc1ccc(N2CCOCC2)cc1 do in these assays?
DDE Tn7 FP inh: 6; SKN-1 inh: 7; MT1-MMP act inh: 45*; Tn6 DDE FP: -8; MT1-MMP conf: 14

How did CCn1c(O)c(C=Nc2ccccc2)sc1=S do in these assays?
DDE Tn7 FP inh: 2; Tn6 DDE FP: -2

How did CC[n+]1c(/C=C/Nc2ccccc2)sc2ccccc21 do in these assays?
DDE Tn7 FP inh: -8; SKN-1 inh: 39*; MT1-MMP act inh: 38*; Tn6 DDE FP: -11; MT1-MMP conf: 41

Results for Cc1ccc(S(=O)(=O)N2CCOCC2)cc1NC(=O)CNCC1CCCCC1 ?
DDE Tn7 FP inh: -5; SKN-1 inh: 1; MT1-MMP act inh: -3; Tn6 DDE FP: -1

How did CN1C(=O)/C(=C2/C=Cc3ccccc3N2CCCS(=O)(=O)O)SC1=S do in these assays?
DDE Tn7 FP inh: 4; SKN-1 inh: 32; MT1-MMP act inh: 42*; Tn6 DDE FP: -4; MT1-MMP conf: 39

Results for Cc1ccc(-n2c(SCC(=O)Nc3ccc4c(c3)OCCO4)nnc2-c2ccccn2)cc1 ?
DDE Tn7 FP inh: 1; Tn6 DDE FP: 6

How did COc1ccc(CCNC(=O)c2ccccc2NC(=O)C2=C(C)OCCS2)cc1OC do in these assays?
DDE Tn7 FP inh: 3; SKN-1 inh: 8; MT1-MMP act inh: 0; Tn6 DDE FP: -1

What do the screens show for `CCCCNC(=O)C[C@H]1C[C@@]2(C(=O)OC)C(=C[C@H](C3CCCC3)O[C@@H]2C)N(Cc2cccc3ccccc23)C1=O`?
DDE Tn7 FP inh: -6; Tn6 DDE FP: 0

What do the screens show for `CN(C)c1ccc(Cc2cc3c(O)ccc(O)c3cc(Cc3ccc(N(C)C)cc3)c2=O)cc1`?
DDE Tn7 FP inh: -3; SKN-1 inh: 16; MT1-MMP act inh: 33*; Tn6 DDE FP: -1; MT1-MMP conf: 23

What do the screens show for `CC(C)(C)NC(=O)NC(=O)COC(=O)c1ccco1`?
DDE Tn7 FP inh: 9; SKN-1 inh: -17; MT1-MMP act inh: -1; Tn6 DDE FP: 2

Results for CNc1ccccc1C(C)(C)c1cc(-c2cccc(Br)c2)no1 ?
DDE Tn7 FP inh: -2; SKN-1 inh: 73; MT1-MMP act inh: 62*; Tn6 DDE FP: 3; MT1-MMP conf: 54*

How did CN(C)c1ccc(N=Cc2cccn2C)cc1 do in these assays?
DDE Tn7 FP inh: 4; SKN-1 inh: 14; MT1-MMP act inh: 39*; Tn6 DDE FP: 9; MT1-MMP conf: 2

Results for COc1ccccc1OCC(=O)Sc1ccc(C)cc1 ?
DDE Tn7 FP inh: 7; SKN-1 inh: -2; MT1-MMP act inh: -6; Tn6 DDE FP: -6

What do the screens show for `CCCn1c(COc2ccccc2)nc2ccccc21`?
DDE Tn7 FP inh: -3; SKN-1 inh: -11; MT1-MMP act inh: -2; Tn6 DDE FP: -5

Results for O=c1[nH]cnc2sc(-c3ccccc3)cc12 ?
DDE Tn7 FP inh: -4; SKN-1 inh: 18; MT1-MMP act inh: 34*; Tn6 DDE FP: -4; MT1-MMP conf: 1

Bioassay records deposited in PubChem by several laboratories.
